Measured values taken from ChEMBL document CHEMBL1136934, “Synthesis of some novel organic nitrates and comparative in vitro study of their vasodilator profile” (J Med Chem, 2009).

How the values were obtained:
Aorta [1] = assay: Vasodilatory activity in Wistar rat endothelium-denuded thoracic aortic ring assessed as inhibition of phenylephrine-induced contraction; format: functional, tissue-based
Method in brief: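 Endothelium removed from rat aorta; three helically cut strips per aorta. Once agonist contraction plateaued, cumulative vasodilator concentrations were added. EC50 (µM) given as mean ± SE, n = 3-15.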

Aorta [2] = assay: Vasodilatory activity in Wistar rat endothelium-denuded thoracic aortic ring assessed as inhibition of phenylephrine-induced contraction drug treated 30 mins after 1 uM soluble guanylate cyclase heme site inhibitor ODQ treatment; format: functional, tissue-based; details: 0.5 h
Aorta [3] = assay: Vasodilatory activity in Wistar rat endothelium-denuded thoracic aortic ring assessed as inhibition of phenylephrine-induced contraction drug treated 30 mins after ALDH2 inhibitor chloral hydrate treatment; format: functional, tissue-based; details: 0.5 h
Aorta [4] = assay: Vasodilatory activity in Wistar rat endothelium-denuded cross tolerant thoracic aortic ring assessed as inhibition of phenylephrine-induced contraction preincubated with 0.55 mM GTN for 1 hr followed by washing; format: functional, tissue-based
Method in brief: (§1)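 Endothelium-denuded helical rat aortic strips. After 1 h equilibration, strips were incubated in 0.55 mM GTN for 1 h, then washed extensively for 1 h. Cumulative concentration-response curves were then run on contracted strips. EC50 (µM, mean ± SE, n = 3-15) was compared with untreated strips.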

Aorta [5] = assay: Ratio of EC50 for vasodilatory activity in Wistar rat endothelium-denuded thoracic aortic ring in presence of benomyl to EC50 for vasodilatory activity in Wistar rat endothelium-denuded thoracic aortic ring; format: functional
Aorta [6] = assay: Ratio of EC50 for vasodilatory activity in Wistar rat endothelium-denuded cross tolerant thoracic aortic ring preincubated with 0.55 mM GTN for 1 hr followed by washing to EC50 for vasodilatory activity in Wistar rat endothelium-denuded thoracic aortic ring; format: functional; method in brief: as §1
Aorta [7] = assay: Vasodilatory activity in Wistar rat endothelium-denuded thoracic aortic ring assessed as inhibition of phenylephrine-induced contraction drug treated 30 mins after ALDH2 inhibitor benomyl treatment; format: functional, tissue-based; details: 0.5 h
Aorta [8] = assay: Ratio of EC50 for vasodilatory activity in Wistar rat endothelium-denuded thoracic aortic ring in presence of chloral hydrate to EC50 for vasodilatory activity in Wistar rat endothelium-denuded thoracic aortic ring; format: functional

| Compound | EC50 (Aorta [1]) | EC50 (Aorta [2]) | EC50 (Aorta [3]) | EC50 (Aorta [4]) | Ratio EC50 (Aorta [5]) | Ratio EC50 (Aorta [6]) | EC50 (Aorta [7]) | Ratio EC50 (Aorta [8]) |
| --- | --- | --- | --- | --- | --- | --- | --- | --- |
| O=[N+]([O-])OCCCc1ccccc1 | 0.16 µM | > 100 µM | 3 µM | 20 µM | 9.4 | 125 | 1.5 µM | 19 |
| O=[N+]([O-])OCC(CO[N+](=O)[O-])O[N+](=O)[O-] [NITROGLYCERIN] | 0.029 µM | > 100 µM | 0.94 µM | 4.4 µM | 14 | 152 | 0.42 µM | 32 |
| O=[N+]([O-])OC[C@H](CCc1ccccc1)O[N+](=O)[O-] | 0.049 µM | 30 µM | 0.37 µM | 2.4 µM | 3.3 | 49 | 0.16 µM | 7.6 |
| O=[N+]([O-])OC[C@H](Cc1ccccc1)O[N+](=O)[O-] | 0.061 µM | > 100 µM | 1.2 µM | 6.1 µM | 9.8 | 100 | 0.6 µM | 20 |
| O=[N+]([O-])OC[C@@H](CCc1ccccc1)O[N+](=O)[O-] | 0.049 µM | 29 µM | 0.27 µM | 1.6 µM | 2.4 | 33 | 0.12 µM | 5.5 |
| O=[N+]([O-])OCCCCc1ccccc1 | 0.15 µM | 66 µM | 1.1 µM | 4.5 µM | 3.4 | 30 | 0.51 µM | 7.3 |
| O=[N+]([O-])OC[C@@H](Cc1ccccc1)O[N+](=O)[O-] | 0.063 µM | > 100 µM | 1.2 µM | 6.4 µM | 10 | 102 | 0.63 µM | 19 |
